In ChEMBL document CHEMBL1143334, “Peri-substituted hexahydro-indolones as novel, potent and selective human EP3 receptor antagonists” (Bioorg Med Chem Lett, 2009):
Active and inactive are the calls of the source. The rule behind the calls is not given here.

Key:
Homo sapiens [1] = species: Homo sapiens; assay: Selectivity of human FP receptor over human EP3 receptor
Homo sapiens [2] = species: Homo sapiens; assay: Selectivity of human EP2 receptor over human EP3 receptor
[3] = Metabolic stability in rat liver microsomes after 30 mins; format: ADME, Microsome; settings: read-out: Stability
Outline: (§1)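 Compound was incubated 30 min with liver microsomes from each species. Percent parent remaining was measured by LC/MS/MS.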

Homo sapiens [4] = species: Homo sapiens; assay: Selectivity of human EP1 receptor over human EP3 receptor
[5] = biological target: T1, Prostaglandin E2 receptor EP3 subtype (Homo sapiens) (UniProt P43115); assay: Ratio of IC50 for human EP3 receptor in presence of 10% human serum to IC50 for human EP3 receptor in buffer
T1 sequence (whole entry): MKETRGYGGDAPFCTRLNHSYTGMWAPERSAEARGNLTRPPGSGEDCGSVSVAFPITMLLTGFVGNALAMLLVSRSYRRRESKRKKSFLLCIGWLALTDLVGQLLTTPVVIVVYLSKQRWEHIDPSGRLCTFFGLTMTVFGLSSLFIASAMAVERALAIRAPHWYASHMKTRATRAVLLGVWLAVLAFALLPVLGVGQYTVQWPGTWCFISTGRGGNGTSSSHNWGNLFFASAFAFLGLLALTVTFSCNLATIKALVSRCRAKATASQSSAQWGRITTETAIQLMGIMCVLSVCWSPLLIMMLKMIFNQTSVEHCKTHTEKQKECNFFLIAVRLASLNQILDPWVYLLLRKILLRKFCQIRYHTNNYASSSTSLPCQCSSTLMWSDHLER
Outline: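 Displacement of [3H]-PGE2 from human EP3 membrane preparations was run both with 10% human serum and in buffer alone. Fold-shift is IC50 with serum divided by IC50 in buffer.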

[6] = biological target: T2, Prostaglandin E2 receptor EP3 subtype (Homo sapiens, UniProt P43115); assay: Displacement of [3H]PGE2 from human EP3 receptor
T2 sequence (P43115 whole entry): T1 sequence (whole entry)
Outline: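 Displacement of [3H]-PGE2 from human EP3 receptor membrane preparations was run in buffer. IC50 values come from at least three experiments each.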

[7] = Metabolic stability in human liver microsomes after 30 mins; format: ADME, Microsome; settings: read-out: Stability; outline: as §1
Homo sapiens [8] = species: Homo sapiens; assay: Selectivity of human EP4 receptor over human EP3 receptor
[9] = biological target: Prostaglandin E2 receptor EP4 subtype (Homo sapiens, UniProt P35408); assay: Binding affinity to human EP4 receptor by radioligand binding assay
Prostaglandin E2 receptor EP4 subtype, sequence (P35408 whole entry): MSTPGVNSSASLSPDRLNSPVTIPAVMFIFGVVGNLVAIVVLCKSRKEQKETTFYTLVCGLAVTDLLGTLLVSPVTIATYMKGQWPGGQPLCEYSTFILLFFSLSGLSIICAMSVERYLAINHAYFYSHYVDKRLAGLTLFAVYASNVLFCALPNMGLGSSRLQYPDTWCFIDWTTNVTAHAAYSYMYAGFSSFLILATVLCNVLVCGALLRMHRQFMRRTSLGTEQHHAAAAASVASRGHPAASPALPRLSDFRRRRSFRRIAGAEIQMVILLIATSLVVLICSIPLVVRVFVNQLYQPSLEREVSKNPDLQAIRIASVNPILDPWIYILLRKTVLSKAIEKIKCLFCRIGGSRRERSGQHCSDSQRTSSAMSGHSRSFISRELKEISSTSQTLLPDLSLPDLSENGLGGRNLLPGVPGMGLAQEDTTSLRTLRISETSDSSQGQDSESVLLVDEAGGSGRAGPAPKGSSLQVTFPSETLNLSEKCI

[10] = biological target: T3, Prostaglandin E2 receptor EP1 subtype (Homo sapiens, UniProt P34995); assay: Binding affinity to human EP1 receptor by radioligand binding assay
T3 sequence (P34995 whole entry): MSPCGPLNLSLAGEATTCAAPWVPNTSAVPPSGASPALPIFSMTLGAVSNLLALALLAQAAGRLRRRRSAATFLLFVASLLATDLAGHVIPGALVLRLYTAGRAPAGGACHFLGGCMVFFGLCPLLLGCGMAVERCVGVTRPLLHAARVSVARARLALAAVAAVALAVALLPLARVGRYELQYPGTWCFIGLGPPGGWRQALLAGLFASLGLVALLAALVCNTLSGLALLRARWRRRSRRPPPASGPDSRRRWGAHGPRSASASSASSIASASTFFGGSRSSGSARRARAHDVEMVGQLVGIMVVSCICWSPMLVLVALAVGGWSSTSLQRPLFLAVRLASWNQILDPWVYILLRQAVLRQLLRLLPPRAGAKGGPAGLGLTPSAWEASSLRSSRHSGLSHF

[11] = biological target: T4, Prostaglandin E2 receptor EP2 subtype (Homo sapiens, UniProt P43116); assay: Binding affinity to human EP2 receptor at 20 uM by radioligand binding assay
T4 sequence (P43116 whole entry): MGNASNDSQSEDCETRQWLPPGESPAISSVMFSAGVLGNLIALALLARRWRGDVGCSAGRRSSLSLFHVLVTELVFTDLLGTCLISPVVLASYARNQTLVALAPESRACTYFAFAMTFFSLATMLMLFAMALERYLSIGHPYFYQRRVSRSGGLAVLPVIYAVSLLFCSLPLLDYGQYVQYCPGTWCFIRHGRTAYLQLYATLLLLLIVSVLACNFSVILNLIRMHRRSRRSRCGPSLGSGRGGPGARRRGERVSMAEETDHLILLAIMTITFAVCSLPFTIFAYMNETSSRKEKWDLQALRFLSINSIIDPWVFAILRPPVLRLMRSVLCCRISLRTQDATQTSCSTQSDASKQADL

[12] = biological target: Prostaglandin F2-alpha receptor (Homo sapiens, UniProt P43088); assay: Binding affinity to human FP receptor by radioligand binding assay
Prostaglandin F2-alpha receptor, sequence (P43088 whole entry): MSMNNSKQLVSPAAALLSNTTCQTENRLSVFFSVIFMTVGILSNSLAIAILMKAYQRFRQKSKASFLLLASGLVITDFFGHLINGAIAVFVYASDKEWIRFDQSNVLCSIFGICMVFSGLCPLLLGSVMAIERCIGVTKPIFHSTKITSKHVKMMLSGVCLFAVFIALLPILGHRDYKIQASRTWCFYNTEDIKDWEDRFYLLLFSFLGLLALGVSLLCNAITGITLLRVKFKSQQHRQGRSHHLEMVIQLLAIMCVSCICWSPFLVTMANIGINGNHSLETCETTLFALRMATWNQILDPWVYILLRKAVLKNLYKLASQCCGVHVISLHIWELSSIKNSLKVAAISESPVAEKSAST

[13] = biological target: T4, Prostaglandin E2 receptor EP2 subtype; assay: Binding affinity to human EP2 receptor by radioligand binding assay
[14] = biological target: T5, Prostaglandin E2 receptor EP1 subtype (Homo sapiens) (UniProt P34995); assay: Binding affinity to human EP1 receptor at 20 uM by radioligand binding assay
T5 sequence (whole entry): T3 sequence (P34995 whole entry)

[15] = biological target: T2, Prostaglandin E2 receptor EP3 subtype; assay: Antagonist activity at human EP3 receptor expressed in CHO-K1 cells assessed as reversal of inhibition of forskolin-induced cAMP production; format: functional, cell-based
Outline: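 CHO-K1 cells stably expressing human EP3 were exposed to increasing test compound concentrations for 10 min at 37 °C, with 5 μM forskolin plus 5 nM PGE2 present. Read-out was the block of PGE2's inhibition of the forskolin-induced cAMP rise, giving IC50.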

[16] = Metabolic stability in dog liver microsomes after 30 mins; format: ADME, Canis lupus familiaris, Microsome; settings: read-out: Stability; outline: as §1
[17] = Aqueous solubility in 50 mM PSB buffer at pH 7.4 by HPLC analysis; format: physicochemical
Outline: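 Samples were stirred overnight in 50 mM PSB buffer, pH 7.4, then filtered. Concentration was measured by HPLC against a 5-point standard curve, giving thermodynamic solubility.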

[18] = Metabolic stability in monkey liver microsomes after 30 mins; format: ADME, Macaca mulatta, Microsome; settings: rhesus monkey, read-out: Stability; outline: as §1

| Selectivity ratio (Homo sapiens [1]) | Selectivity ratio (Homo sapiens [2]) | remaining at 0.5 h [3] [%] | Selectivity ratio (Homo sapiens [4]) | fold change (FC) [5] | IC50 [6] [µM] | remaining at 0.5 h [7] [%] | Selectivity ratio (Homo sapiens [8]) | IC50 [9] [µM] | IC50 [10] [µM] | Activity [11] | IC50 [12] [µM] | IC50 [13] [µM] | Activity [14] | IC50 [15] [µM] | remaining at 0.5 h [16] [%] | solubility [17] [µg/mL] | remaining at 0.5 h [18] [%] | Compound |
| --- | --- | --- | --- | --- | --- | --- | --- | --- | --- | --- | --- | --- | --- | --- | --- | --- | --- | --- |
| > 1000 | > 1000 | 37 | > 1000 | 7 | 0.0037 | 62 | > 1000 | 20.8 | 11.6 | inactive | 7.6 | – | – | – | – | – | – | CC12CCCC(/C=C/C(=O)NS(=O)(=O)c3cc(F)c(F)cc3F)=C1N(Cc1ccc(Cl)cc1Cl)C(=O)C2 (stereo not given) |
| > 1000 | > 1000 | 89 | > 1000 | 9.3 | 0.0077 | 75 | > 1000 | 6.2 | – | – | 3.8 | 13.9 | inactive | 0.0035 | 87 | > 3000 | 54 | CC12CCCC(/C=C/C(=O)NS(=O)(=O)c3cc(F)c(F)cc3F)=C1N(Cc1ccc(F)c(F)c1)C(=O)C2 (stereo not given) |
| > 1000 | > 1000 | 82 | > 1000 | 3.2 | 0.0094 | 79 | > 1000 | 7.7 | – | – | 16.4 | 2.3 | inactive | – | – | – | – | CC12CCCC(/C=C/C(=O)NS(=O)(=O)c3ccc(F)c(F)c3)=C1N(Cc1ccc(F)c(F)c1)C(=O)C2 (stereo not given) |
